Molecules are shown by their SMILES. Active and inactive are the calls of the source. No cut-off for these calls is given here.

As a reminder, the ILS is how much longer treated animals lived than controls.

Assay [1] can be described thus: Antitumor activity against mouse early Lewis lung carcinoma allografted in BDF1 mouse assessed as increase in host life span at 17 mg/kg, ip administered as single dose on 1 or 2 days post-tumor implantation. It counts as functional. The settings on record: route intraperitoneal. An outline of the steps:
(§1)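 BDF1 mice (C57Blk/6 × DBA/2) implanted sc by trocar with ~40 mg Lewis lung tumor fragments from bacteriologically sterile donor tumors. Single ip dose on day 1 or 2, as a solution or suspension in water (CMC or gum acacia) or saline (HPC or Tween 80). Read-out is […]. Same-dose toxicity controls were run in nontumor-bearing mice.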

Assay [2] can be described thus: Antitumor activity against mouse early Lewis lung carcinoma allografted in BDF1 mouse assessed as increase in host life span at 11 mg/kg, ip administered as single dose on 1 or 2 days post-tumor implantation. It counts as functional. The settings on record: route intraperitoneal. An outline of the steps:
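Early disease: BDF1 mice carrying sc trocar implants of about 40 mg Lewis lung fragments. One ip dose given on day 1 or 2 after implant, in distilled water or saline, at ≤0.5 ml. Endpoints were % increase in life-span of dying animals and delay in days for the primary tumor to reach 1 g. Untreated controls served as reference.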

A short description of assay [3]: Antitumor activity against mouse early Lewis lung carcinoma allografted in BDF1 mouse assessed as time delay in tumor growth at 17 mg/kg, ip administered as single dose on 1 or 2 days post-tumor implantation. It counts as functional. The note with it: route intraperitoneal. An outline of the steps: (§2)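 BDF1 mice (C57Blk/6 × DBA/2) implanted sc by trocar with ~40 mg Lewis lung tumor fragments from bacteriologically sterile donors. A single ip dose was given on day 1 or 2, as a solution or suspension in water or saline with suspending agent, at ≤0.5 ml. Tumors were measured by caliper at least twice weekly, with weight = ab²/2. Delay was taken as the days for the tumor to reach 1 g.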

The nature of assay [4]: Antitumor activity against mouse early Lewis lung carcinoma allografted in BDF1 mouse assessed as time delay in tumor growth at 11 mg/kg, ip administered as single dose on 1 or 2 days post-tumor implantation. It counts as functional. The note with it: route intraperitoneal. The essentials: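 Sc trocar implants of about 40 mg Lewis lung fragments in BDF1 mice. A single ip injection was given on day 1 or 2, in water or physiological saline, at ≤0.5 ml. Tumor size came from caliper length and width as w = ab²/2, measured at least twice weekly. Growth delay is the extra days taken to reach 1 g, compared with untreated controls.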

In assay [5] the test system is Mus musculus. Description: Antitumor activity against mouse advanced Lewis lung carcinoma allografted in BDF1 mouse assessed as disease cure at 15 mg/kg, ip administered as single dose on 7th day post-tumor implantation measured for 80 days post-drug treatment. It counts as functional, organism-based. Further details: dose 15 mg/kg. The essentials:
(§3)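 BDF1 mice (C57Blk/6 × DBA/2) implanted sc by trocar with Lewis lung tumor fragments of about 40 mg, taken only from bacteriologically sterile donor tumors. Mice bearing tumors of about 400 mg (day 6-7) were selected. Each received a single ip dose on day 7, at or below the LD10 in normal mice. Groups were of 10 mice. Tumor weight was taken from calipers as w = ab²/2, measured at least twice weekly. Matched non-tumor mice served as toxicity controls.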

A short description of assay [6]: Antitumor activity against mouse advanced Lewis lung carcinoma allografted in BDF1 mouse assessed as increase in host life span at 15 mg/kg, ip administered as single dose on 7th day post-tumor implantation. It counts as functional. The note with it: route intraperitoneal. The essentials: (§4)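 BDF1 mice (C57Blk/6 × DBA/2) implanted sc by trocar with about 40 mg Lewis lung tumor fragments from bacteriologically sterile donors. Advanced-disease groups held tumors of about 400 mg by day 6-7, sized by caliper (w = ab²/2). Single ip injection on day 7, in water or saline vehicle, at or below the LD10 in normal mice. Tumors measured at least twice weekly.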

The nature of assay [7]: Antitumor activity against mouse early Lewis lung carcinoma allografted in ip dosed BDF1 mouse assessed as disease cure administered as single dose on 1 or 2 days post-tumor implantation measured for 80 days post-drug treatment. It counts as functional. An outline of the steps:
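BDF1 mice implanted sc by trocar with ~40 mg Lewis lung fragments from sterile donor tumors. A single ip dose was given on day 1 or 2 after implant, in water or saline vehicle. Cures were scored in animals observed for at least 80 days after treatment. Drug-toxicity controls were matched non-tumor-bearing mice monitored for body weight and deaths.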

Assay [8] is described as follows: Ratio of ED50 for antitumor activity against mouse L1210 cells allografted in ip dosed mouse to LD10 for mouse.
In assay [9] the test system is Mus musculus. Kind of assay: Antitumor activity against mouse advanced Lewis lung carcinoma allografted in ip dosed BDF1 mouse assessed as complete regression of established tumor administered as single dose on day 6 or 7 post-tumor implantation. It counts as functional, organism-based. The essentials: as §3
Assay [10] concerns Mus musculus. Description: Antitumor activity against mouse advanced Lewis lung carcinoma allografted in ip dosed BDF1 mouse assessed as disease cure administered as single dose on day 6 or 7 post-tumor implantation. It counts as functional, organism-based. The essentials: as §3
Assay [11] can be described thus: Antitumor activity against mouse advanced Lewis lung carcinoma allografted in ip dosed BDF1 mouse assessed as increase in host lifespan administered as single dose on day 6 or 7 post-tumor implantation. It counts as functional. An outline of the steps:
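Advanced Lewis lung model: about 40 mg fragments implanted sc by trocar into BDF1 mice, and mice with tumors of about 400 mg (day 6-7) selected. Tumor weight from calipers, w = ab²/2. Agent given as one ip dose in distilled water or physiological saline. Nontumor-bearing mice received matching doses as toxicity controls.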

Assay [12] can be described thus: Antitumor activity against mouse early Lewis lung carcinoma allografted in BDF1 mouse assessed as increase in host life span at 26 mg/kg, ip administered as single dose on 1 or 2 days post-tumor implantation. It counts as functional. The settings on record: route intraperitoneal. An outline of the steps:
as §1

Assay [13] is described as follows: Antitumor activity against mouse early Lewis lung carcinoma allografted in BDF1 mouse assessed as increase in host life span at 34 mg/kg, ip administered as single dose on 1 or 2 days post-tumor implantation. It counts as functional. The note with it: route intraperitoneal. The essentials:
as §1

Assay [14] can be described thus: Antitumor activity against mouse advanced Lewis lung carcinoma allografted in BDF1 mouse assessed as increase in host life span at 26 mg/kg, ip administered as single dose on 7th day post-tumor implantation. It counts as functional. The note with it: route intraperitoneal. The essentials: as §4
Assay [15] in a line: Antitumor activity against mouse early Lewis lung carcinoma allografted in BDF1 mouse assessed as time delay in tumor growth at 26 mg/kg, ip administered as single dose on 1 or 2 days post-tumor implantation. It counts as functional. The note with it: route intraperitoneal. An outline of the steps:
as §2

Assay [16] can be described thus: Antitumor activity against mouse early Lewis lung carcinoma allografted in BDF1 mouse assessed as time delay in tumor growth at 34 mg/kg, ip administered as single dose on 1 or 2 days post-tumor implantation. The settings on record: route intraperitoneal. It counts as functional. An outline of the steps:
as §2

Assay [17] is described as follows: Antitumor activity against mouse early Lewis lung carcinoma allografted in BDF1 mouse assessed as increase in host life span at 32 mg/kg, ip administered as single dose on 1 or 2 days post-tumor implantation. It counts as functional. The settings on record: route intraperitoneal. The essentials: as §1
A short description of assay [18]: Antitumor activity against mouse early Lewis lung carcinoma allografted in BDF1 mouse assessed as increase in host life span at 21 mg/kg, ip administered as single dose on 1 or 2 days post-tumor implantation. The note with it: route intraperitoneal. It counts as functional. An outline of the steps:
as §1

Assay [19] is described as follows: Antitumor activity against mouse early Lewis lung carcinoma allografted in BDF1 mouse assessed as time delay in tumor growth at 32 mg/kg, ip administered as single dose on 1 or 2 days post-tumor implantation. It counts as functional. The note with it: route intraperitoneal. The essentials:
as §2

The nature of assay [20]: Antitumor activity against mouse early Lewis lung carcinoma allografted in BDF1 mouse assessed as time delay in tumor growth at 21 mg/kg, ip administered as single dose on 1 or 2 days post-tumor implantation. It counts as functional. The note with it: route intraperitoneal. An outline of the steps: as §2
For assay [21], the system named is Mus musculus. Description: Antitumor activity against mouse advanced Lewis lung carcinoma allografted in BDF1 mouse assessed as disease cure at 33 mg/kg, ip administered as single dose on 7th day post-tumor implantation measured for 80 days post-drug treatment. It counts as functional, organism-based. Further details: dose 33 mg/kg. The essentials:
as §3

Assay [22] can be described thus: Antitumor activity against mouse advanced Lewis lung carcinoma allografted in BDF1 mouse assessed as increase in host life span at 33 mg/kg, ip administered as single dose on 7th day post-tumor implantation. It counts as functional. The note with it: route intraperitoneal. The essentials: as §4

For the compound `O=NN(CCCl)C(=O)NC1CCC(=O)NC1=O` (configuration not stated), in assay [1], the ILS at 17 mg/kg was determined as 28%. Also, the increase in lifespan (ILS) at 11 mg/kg in [2] was found to be 32%. Besides, the results for the Time in assay [3] and in assay [4] were 3.8 days and 1.4 days, respectively. Moreover, the outcome in the assay with Mus musculus [5] and in the assay on Mus musculus [10] was inactive. Further, in [6], the increase in lifespan (ILS) at 15 mg/kg was found to be 49%. Moreover, the Activity in assay [7] stood at 10%. Also, the Ratio in assay [8] worked out at 0.4. In the assay on Mus musculus [9], the inhibition entry is “Active”. The ILS in assay [11] was more than 25%.
For `O=NN(CCCl)C(=O)N[C@H]1CC[C@H](CC(=O)O)CC1`, the increase in lifespan (ILS) at 26 mg/kg in assay [12] was 34%; in assay [14] it was 24%. The increase in lifespan (ILS) at 34 mg/kg in assay [13] turned out to be 23%. For the same compound, the Time in [15] came to 10 days; in assay [16] it was 11 days. In addition, in [7], the Activity was more than 50%. In assay [8], the Ratio is reported as 0.3. Besides, the inhibition result with Mus musculus [9] was “inactive”. Besides, the result with Mus musculus [10] was inactive. The increase in lifespan (ILS) in [11] is given as more than 25%.
Regarding `O=NN(CCF)C(=O)NC1CCS(=O)(=O)CC1`, in assay [17], the ILS at 32 mg/kg worked out at 0%. Also, the increase in life span (ILS) at 21 mg/kg in [18] turned out to be 18%. Also, the Time came to 15 days in assay [19] and 8.3 days in assay [20]. For the same compound, the result in the assay on Mus musculus [21] and with Mus musculus [10] was inactive. In addition, the increase in life span (ILS) at 33 mg/kg in [22] came to 0%. For the same compound, the Activity in assay [7] worked out at 10%. Moreover, in assay [8], the Ratio was 0.3. Moreover, in the assay with Mus musculus [9], the inhibition result was “inactive”. In addition, in [11], the ILS was more than 25%.

(Values after ChEMBL document CHEMBL3271979, “Inhibition of solid tumors by nitrosoureas. 1. Lewis lung carcinoma” (1977).)
